Measured values taken from the RNAGym collection of RNA variant scans (doi:10.1126/science.aae0568).
Variants at the floor of the assay were thinned out.

B1: tRNA (parent)
chain: GUUCCGUUGGCGUAAUGGUAACGCGUCUCCCUCCUAAGGAGAAGACUGCGGGUUCGAGUCCCGUACGGAACG

Variants of: B1
Experiment: yeast fitness relative to wild type (ratio to wild type); higher = fitter; tRNA-Arg(CCU), competitive growth, 37 C, YPD
Summary of the method: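 Amplicons of the tRNA-Arg(CCU) gene were sequenced, 100-nucleotide paired-end, from the start population and from each end population of a pooled yeast competition. The competition, in six parallel replicates, lasted 24 hours in YPD at 37°C. Fitness relative to wild type was calculated from changes in genotype frequencies. Genotypes had to have ≥ 100 starting reads, and estimates < 0.5 were set to 0.5.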

Row | Variant | yeast fitness
1 | A20C A42U A65U | 0.553
2 | A20C A43C | 0.816
3 | A20C A43U A69C | 0.605
4 | A20C A45C C46U | 0.587
5 | A20C A57G G63A | 0.558
6 | A20C A57U A65U | 0.571
7 | A20C A65C | 0.957
8 | A20C A70U | 1.12
9 | A20C C22A A36C A69U | ≤ 0.5
10 | A20C C22A C27G G51C | ≤ 0.5
11 | A20C C22G C29A C55G G56C | ≤ 0.5
12 | A20C C22G C33U A45U | ≤ 0.5
13 | A20C C22G C60A | ≤ 0.5
14 | A20C C22G U47G G51C G63A G68C | ≤ 0.5
15 | A20C C22U A40U A65G A69C | ≤ 0.5
16 | A20C C22U A43U | 0.584
17 | A20C C22U A45C A65C | ≤ 0.5
18 | A20C C22U C66U | 0.622
19 | A20C C22U G39C | ≤ 0.5
20 | A20C C22U U47A C62U | 0.643
21 | A20C C24A G56A C62U A70C | 0.588
22 | A20C C24G | 0.679
23 | A20C C24G A37G | ≤ 0.5
24 | A20C C24G A40C C55G | ≤ 0.5

Row | Variant | yeast fitness
25 | A20C C24G A42G | 0.585
26 | A20C C24G C27A G44A | ≤ 0.5
27 | A20C C24G C27A G51C C61U | 0.586
28 | A20C C24G C29G A37G C66G | ≤ 0.5
29 | A20C C24G C33G | ≤ 0.5
30 | A20C C24G U64C | 0.56
31 | A20C C24U A42U U59C | 0.619
32 | A20C C24U A57G C61U | 0.617
33 | A20C C24U C61G | ≤ 0.5
34 | A20C C24U G44A C60G | ≤ 0.5
35 | A20C C27G | 0.633
36 | A20C C27U A37C A42G | 0.688
37 | A20C C27U A37C A42G C66U | ≤ 0.5
38 | A20C C27U A40C | 0.63
39 | A20C C27U A69U | 0.81
40 | A20C C27U C34G A43C C61U C62G | ≤ 0.5
41 | A20C C27U C55U | 0.76
42 | A20C C27U G51C U64A C66U A69C | ≤ 0.5
43 | A20C C27U G67U | 0.674
44 | A20C C29A | 0.635
45 | A20C C29G A65U | 0.51
46 | A20C C29G C62A | ≤ 0.5
47 | A20C C29G G52A | ≤ 0.5
48 | A20C C29U | 0.715

Row | Variant | yeast fitness
49 | A20C C29U C49G G63C C66G | ≤ 0.5
50 | A20C C29U C66U | 0.603
51 | A20C C29U G50C U59G C62U G68A | 0.567
52 | A20C C29U U32A C62U A70U | ≤ 0.5
53 | A20C C30A C55A | 0.571
54 | A20C C30A C55A G67A | 0.534
55 | A20C C30A C55G | 0.557
56 | A20C C30G A40G | ≤ 0.5
57 | A20C C30G C46A U47G C49A G52A G58C U64G A65G | ≤ 0.5
58 | A20C C30G C60G | ≤ 0.5
59 | A20C C30G U53G C61G | 0.621
60 | A20C C30U | 0.903
61 | A20C C30U C46A C62G A65G | 0.534
62 | A20C C30U C61A | ≤ 0.5
63 | A20C C30U G51C C55G A57U C66U | ≤ 0.5
64 | A20C C30U G68A | ≤ 0.5
65 | A20C C31A C34G A57G A65U | ≤ 0.5
66 | A20C C31A U59C | 0.599
67 | A20C C31G | 0.744
68 | A20C C31G A36G | 0.764
69 | A20C C31U | 1.03
70 | A20C C33A A70G | 0.592
71 | A20C C33A G39A | ≤ 0.5
72 | A20C C34A A37G C46A A70C | ≤ 0.5

Row | Variant | yeast fitness
73 | A20C C34A A37G C62U C66U | 0.554
74 | A20C C34A C62U | ≤ 0.5
75 | A20C C34A G56C | ≤ 0.5
76 | A20C C34A G63C | ≤ 0.5
77 | A20C C34G | 0.527
78 | A20C C34G A43C G56A C61U A65G | ≤ 0.5
79 | A20C C34G A43U | ≤ 0.5
80 | A20C C34G C66U | ≤ 0.5
81 | A20C C34G G67U A69G | ≤ 0.5
82 | A20C C34U | 0.65
83 | A20C C34U C60A C66U A70U | ≤ 0.5
84 | A20C C34U C66U | 0.543
85 | A20C C34U G52A | 0.574
86 | A20C C34U G52A G68A | ≤ 0.5
87 | A20C C46A C49G | 0.548
88 | A20C C46G | 1.02
89 | A20C C46G C62G | 0.529
90 | A20C C49A G52A C61U | ≤ 0.5
91 | A20C C49G | 0.795
92 | A20C C49G G67A | 0.59
93 | A20C C49U | 1.03
94 | A20C C55U | 0.612
95 | A20C C55U C66G | ≤ 0.5
96 | A20C C55U G67A | 0.53

Row | Variant | yeast fitness
97 | A20C C60A | 0.587
98 | A20C C60G C62U | ≤ 0.5
99 | A20C C62A G68C | ≤ 0.5
100 | A20C G23A C29U A36C A43C | ≤ 0.5
101 | A20C G23A C55G C60A | 0.561
102 | A20C G23A U35A G52C C55A | ≤ 0.5
103 | A20C G25C A40C A43C C55A C61G C66G | ≤ 0.5
104 | A20C G25C C33A C55A | ≤ 0.5
105 | A20C G25C C33U C60A C66G | ≤ 0.5
106 | A20C G25C G44C G58A G68C | ≤ 0.5
107 | A20C G38A A57U | ≤ 0.5
108 | A20C G41A | 0.779
109 | A20C G41C A42C G56A U64C | ≤ 0.5
110 | A20C G44A | 0.778
111 | A20C G44A C46U A69C | 0.698
112 | A20C G44A C60A G67A | ≤ 0.5
113 | A20C G44C A70U | 0.573
114 | A20C G44C C61U | 0.56
115 | A20C G44C G48A G51A | ≤ 0.5
116 | A20C G48A | 0.908
117 | A20C G48A C49A | 0.557
118 | A20C G52A | 0.705
119 | A20C G52A G68A | ≤ 0.5
120 | A20C G56A | 0.866

Row | Variant | yeast fitness
121 | A20C G56A G67A | 0.577
122 | A20C G56U | 0.765
123 | A20C G58C | 1.03
124 | A20C G63A | 0.843
125 | A20C G67C A69G | 0.539
126 | A20C U26A C61A A65U | 0.555
127 | A20C U26C C30U C61A | ≤ 0.5
128 | A20C U28A A70G | 0.564
129 | A20C U28C A40U | 0.971
130 | A20C U28C C29A A36U A40U C49G G63C A70U | ≤ 0.5
131 | A20C U28C C30A G44C A45G C55A G63C | ≤ 0.5
132 | A20C U28C C34A | 0.791
133 | A20C U28G A69C | 0.714
134 | A20C U32G A45G U53A U54A | 0.533
135 | A20C U35A A36G G44C G68U | ≤ 0.5
136 | A20C U35C G51C C60G A70U | ≤ 0.5
137 | A20C U47A G48C | 0.526
138 | A20C U53C | 0.717
139 | A20C U59A A65C A70C | ≤ 0.5
140 | A20C U59A C62G A70C | ≤ 0.5
141 | A20C U59C | 0.749
142 | A20C U64G | 0.746
143 | A20G | 1
144 | A20G A21G | 0.986

Row | Variant | yeast fitness
145 | A20G A21G C22U | 0.564
146 | A20G A21G C29G C46G G52A | ≤ 0.5
147 | A20G A21G C34G C61U A70C | ≤ 0.5
148 | A20G A36C C49G C61G C62G | ≤ 0.5
149 | A20G A36C G48C U53C A70C | ≤ 0.5
150 | A20G A36G | 1.01
151 | A20G A36G A37U | ≤ 0.5
152 | A20G A36U | 0.644
153 | A20G A36U C49G | ≤ 0.5
154 | A20G A36U C55G | ≤ 0.5
155 | A20G A36U C66A | 0.529
156 | A20G A36U G68C | 0.535
157 | A20G A37C | 0.929
158 | A20G A37C G39A A65U A70C | ≤ 0.5
159 | A20G A37C G68A | 0.515
160 | A20G A37G G38A C55U U59G | 0.563
161 | A20G A37G G44A A65U | ≤ 0.5
162 | A20G A37U | 0.795
163 | A20G A37U C62A | ≤ 0.5
164 | A20G A40C A42U A43C G48A | 0.562
165 | A20G A40C A42U A43C G48A C66U | 0.532
166 | A20G A40C A42U A43C G50A | ≤ 0.5
167 | A20G A40G | 0.888
